Only some compounds are listed: those with a hit (about 2.6% of all), similar ones and a draw of the others.
SKN-1 block – C. elegans SKN-1 inhibition; C. elegans VP596 Pgst-4::GFP/RFP ratio, acrylamide-induced, 24 h; inhibition, % at 21.8 µM; 0.49% of 360,000 active;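 active = interference check ratio from 0.5 to 1.5 plus GFP to RFP signal ratio inhibition reaching or exceeding a fixed threshold, cut at about 30% in these data, passing the limit was not always enough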
GRK2 inh – human GRK2 inhibition via aptamer displacement; P25098; bead flow cytometry, FAM-aptamer displacement from GRK2; inhibition of aptamer binding, % at 10 µM; 0.59% of 330,000 active; AID 488847;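 active = inhibition of aptamer binding above 40%, roughly 3 SD of noise, on plates passing a quality check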;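 note: median bead fluorescence of bound FAM aptamer so fluorescent compounds give negative values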
Rce1 inhib – inhibitors of yeast Ras-converting enzyme. Q03530. yeast membranes, quenched prenylated peptide cleavage fluorescence. calls only. 0.27% of 290,000 active. AID 2563;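 active = fall in fluorescence gain of 50% or more versus controls, with final raw signal at or below 3038400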;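 note: plate controls were neutral control wells for no effect and wells lacking membranes for full effect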
Rin1 Abl inh – blocks binding of human Rin1 to Abl; TR-FRET Rin1/Abl binding, biochemical; inhibition, % at 7.35 µM; 0.4% of 360,000 active; AID 588664; in the data active = inhibition above about 5%, passing the limit was not always enough
Target sequence (P00519 whole entry, looked up): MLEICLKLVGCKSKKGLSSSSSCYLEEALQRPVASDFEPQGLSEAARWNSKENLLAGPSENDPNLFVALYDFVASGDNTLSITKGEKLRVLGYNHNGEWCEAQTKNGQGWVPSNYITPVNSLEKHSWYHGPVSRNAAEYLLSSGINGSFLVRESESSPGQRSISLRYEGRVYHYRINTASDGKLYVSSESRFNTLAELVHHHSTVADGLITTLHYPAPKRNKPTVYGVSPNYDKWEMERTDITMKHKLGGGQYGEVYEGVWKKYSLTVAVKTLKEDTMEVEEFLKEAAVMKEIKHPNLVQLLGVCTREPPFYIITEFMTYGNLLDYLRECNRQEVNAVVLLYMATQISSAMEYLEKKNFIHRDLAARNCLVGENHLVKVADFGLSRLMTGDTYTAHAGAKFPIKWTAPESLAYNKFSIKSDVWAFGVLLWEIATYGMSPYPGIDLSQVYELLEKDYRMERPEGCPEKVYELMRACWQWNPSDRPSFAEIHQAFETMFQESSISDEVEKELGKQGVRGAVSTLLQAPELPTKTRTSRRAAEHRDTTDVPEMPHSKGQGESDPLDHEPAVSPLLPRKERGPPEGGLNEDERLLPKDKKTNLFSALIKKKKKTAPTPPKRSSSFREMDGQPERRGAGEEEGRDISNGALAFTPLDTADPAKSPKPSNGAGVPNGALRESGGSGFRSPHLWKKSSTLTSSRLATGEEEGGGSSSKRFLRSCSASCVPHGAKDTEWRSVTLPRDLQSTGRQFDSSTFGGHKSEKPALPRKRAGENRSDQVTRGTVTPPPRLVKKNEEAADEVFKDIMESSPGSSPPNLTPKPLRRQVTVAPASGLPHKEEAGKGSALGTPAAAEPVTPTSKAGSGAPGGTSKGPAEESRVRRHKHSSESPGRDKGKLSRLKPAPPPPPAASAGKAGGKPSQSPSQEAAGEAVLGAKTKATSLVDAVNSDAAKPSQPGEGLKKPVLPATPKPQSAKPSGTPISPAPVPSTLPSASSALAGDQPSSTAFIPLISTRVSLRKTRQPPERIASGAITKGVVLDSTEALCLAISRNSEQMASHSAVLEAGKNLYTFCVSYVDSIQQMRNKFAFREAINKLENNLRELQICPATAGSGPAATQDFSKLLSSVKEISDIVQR
Target sequence (Q13671 whole entry, looked up): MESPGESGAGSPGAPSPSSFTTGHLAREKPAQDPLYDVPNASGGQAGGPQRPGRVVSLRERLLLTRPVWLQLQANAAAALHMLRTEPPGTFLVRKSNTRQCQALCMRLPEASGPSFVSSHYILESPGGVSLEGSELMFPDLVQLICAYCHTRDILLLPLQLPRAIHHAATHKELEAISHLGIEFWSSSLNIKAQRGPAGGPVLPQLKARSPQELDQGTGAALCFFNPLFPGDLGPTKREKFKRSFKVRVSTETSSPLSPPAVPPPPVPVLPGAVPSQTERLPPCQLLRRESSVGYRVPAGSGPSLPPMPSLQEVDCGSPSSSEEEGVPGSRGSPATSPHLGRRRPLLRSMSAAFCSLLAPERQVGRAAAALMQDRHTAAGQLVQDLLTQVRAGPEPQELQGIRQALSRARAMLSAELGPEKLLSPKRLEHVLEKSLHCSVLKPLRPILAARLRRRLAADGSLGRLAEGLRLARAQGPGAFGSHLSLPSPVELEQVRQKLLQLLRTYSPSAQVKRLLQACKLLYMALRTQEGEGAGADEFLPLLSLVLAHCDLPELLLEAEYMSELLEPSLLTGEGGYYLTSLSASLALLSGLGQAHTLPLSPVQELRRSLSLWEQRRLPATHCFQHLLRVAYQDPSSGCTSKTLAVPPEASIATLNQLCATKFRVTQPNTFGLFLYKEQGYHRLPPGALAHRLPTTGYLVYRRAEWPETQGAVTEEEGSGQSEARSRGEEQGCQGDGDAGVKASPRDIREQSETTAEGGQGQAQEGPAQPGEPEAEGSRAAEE
Myeloid diff 2 – myeloid differentiation induction; ER-HoxA9 myeloid progenitors, lysozyme-GFP differentiation, flow cytometry; calls only at 10 µM; 1% of 360,000 active;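 active = normalized GFP-positive differentiation at or above the plate's own cutoff, the solvent-only control mean plus 3 SD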;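 note: cells exposed to compound for four days before flow analysis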
T cell HTS – T cell immune modulators affecting CD8 T cell-vesicle binding | 2C CD8+ T cell-vesicle binding, flow cytometry; stronger effect = lower value | response (vesicle binding), % at 7 µM | 0.068% of 330,000 active;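 active = response, share of CD8 T cells binding vesicles, and their 90th percentile fluorescence all below set limits, cut at about 80% in these data, passing the limit was not always enough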;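 note: values below 100% mean blocked vesicle binding to the CD8+ T cells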
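System: murine 2C transgenic CD8+ T lymphocytes; also added: QL9-loaded Drosophila micro-vesicles; times: binding 1.5 h at 37 °C; measured by: flow cytometry, PE anti-B7-1 (FL2) versus Alexa647 anti-CD8 (FL8), PFA-fixed; control set: Peptide-free naked vesicles (low) and QL9 vesicles with 0.7% DMSO vehicle (high)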
GRK2 CP1 – confirmation of human GRK2 inhibitors displacing RNA aptamer; aptamer displacement, % at 10 µM; shares compounds with GRK2 inh; 4% of 2,000 active; bead-bound GRK2, FAM-aptamer displacement, flow cytometry;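 active = aptamer displacement above 40%, near three times the noise of non-fluorescent compounds, on plates passing quality checks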;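 note: negative values mostly reflect intrinsic compound fluorescence rather than true enhancement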
Aptamer quench – quenches fluorescent RNA aptamer, GRK2 hit artifact; shares compounds with GRK2 inh; Fluorescent RNA aptamer beads, quenching, flow cytometry; stronger effect = higher value; fluorescence change (kMESF span), kMESF (no concentration beside the values); 110 tested, under 10 active; AID 504521;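 active = compounds whose bead fluorescence drops by more than 37 kMESF across the dose range, marking them as dye quenchers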
Aptamer quench SP – aptamer fluorescence quenching in GRK2 counter-screen; shares compounds with GRK2 inh; Carboxyfluorescein RNA aptamer on beads, flow cytometry quenching; stronger effect = lower value; fluorescence response (% of DMSO), % at 10 µM; 2,000 tested, under 10 active;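 active = compounds that quench the bead-bound fluorescent RNA probe, cutting fluorescence to under half of the solvent control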;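 note: counterscreen run without GRK2 so only probe quenching by compound is measured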
GRK2 confirm 2 – confirmation of human GRK2 inhibitors binding RNA aptamer site. shares compounds with GRK2 inh. bead-bound GRK2, FAM-aptamer displacement, flow cytometry. 360 tested, under 10 active. inhibition of aptamer binding, % at 10 µM;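 active = inhibition of aptamer binding above 40%, about triple the noise seen with nonglowing compounds, on plates passing quality control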;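 note: negative values mostly come from compounds that fluoresce themselves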
FAM quench SP – quenches fluorescent RNA aptamer, GRK2 hit artifact; fluorescence response vs DMSO, % at 10 µM; 360 tested, under 10 active; carboxyfluorescein RNA aptamer beads, flow cytometry quenching; stronger effect = lower value; shares compounds with GRK2 inh;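 active = response vs DMSO under 50%, meaning signal dropped by over half, treated as fluorescence quencher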;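 note: labelled aptamer on streptavidin beads without GRK2 as a quench counter-screen; 100% = bead fluorescence of DMSO wells and lower means quenching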
FAM quench PS1 – quenches fluorescent RNA aptamer, GRK2 hit artifact | AID 588496 | 35 tested, under 10 active | fluorescence ratio to DMSO, % at 11.1 µM | Bead-bound FAM RNA aptamer fluorescence quenching, flow cytometry; stronger effect = lower value | shares compounds with GRK2 inh;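 active = compounds that dim the fluorescent label, raw bead signal shifting by over 33 units between lowest and highest dose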
Starred values were filed as active, the others as inactive; i = inactive; nt = not tested or not shown; + = active, no number.

SMILES	SKN-1 block	GRK2 inh	Rce1 inhib	Rin1 Abl inh	Myeloid diff 2	T cell HTS	GRK2 CP1	Aptamer quench SP	others
CN(Cc1cccs1)S(=O)(=O)c1ccc(Cl)cc1F	18	0	nt	-3	i	212	nt	nt
COc1ccc(-n2nc(C(=O)NCC(=O)NCCN(C)C)c3ccccc3c2=O)cc1	2	23	i	2	i	499	3	93
CCc1ccccc1NC(=O)NNS(=O)(=O)c1cc(C)ccc1C	1	0	i	-2	i	208	nt	nt
COc1ccc(C(C(=O)NC2CCCC2)N(C(=O)c2snc(-c3ccc(F)cc3)c2N)c2ccc(F)cc2)cc1 (centres undefined)	46*	72*	i	-1	i	356	8	103
CC(=O)N1c2ccc(S(=O)(=O)NCCC(=O)NCCc3cccc(C)c3)cc2CC1C (centres undefined)	-9	77*	i	3	i	334	-4	99
CCOCCCNC(=O)C1(O)c2cc(Br)ccc2NC(=O)N1c1ccc(OCC)cc1 (centres undefined)	-4	61*	i	1	i	221	0	102
CCOC(=O)CC(=O)CSc1ccc2nnc(-c3ccc(C)cc3)n2n1	-2	100*	i	-3	+	460	-2	98
Cc1ccc(CC2(O)CC(C)N(C)CC2C)c(C)c1 (centres undefined)	17	56*	i	8	i	234	-1	104
C=CC[C@@H](CC(=O)NCCO)C(=O)N[C@@H](C)COC(=O)[C@@H](CC=C)Cc1ccc(F)cc1	-11	1	nt	2	i	239	nt	nt
Cc1cccc(C)c1NC(=O)CN(C)C(=O)CC1CC2CCC1C2 (centres undefined)	10	3	nt	0	i	165	nt	nt
O=C(Nc1ccc(-c2nc3ccccc3c(=O)o2)cc1)c1ccco1	3	1	i	-3	i	271	nt	nt
CN(C1CCCCC1)S(=O)(=O)c1ccc(SCC(=O)C(C)(C)C)nc1	-11	0	nt	-3	i	285	nt	nt
C=CCNC(=S)NNC(=O)C(CCCC)CC(O)COCC(C)C (centres undefined)	-1	45*	i	-4	i	456	4	101
O=C(N/N=C/c1cccnc1)c1cccc(NC(=O)c2ccc(Cl)cc2)c1	8	39	i	1	i	245	-5	93
COc1ccc(NC(=O)CCS(=O)(=O)c2cccc3nonc23)c(OC)c1	7	1	i	-2	i	588	nt	nt	GRK2 confirm 2=-6;FAM quench SP=100
Cc1nnc(C)c2c(C)n(Cc3ccc4c(c3)OCO4)c(C)c12	-1	64*	i	-1	i	207	-13	93
COc1cc(NC(=O)c2csc(-c3ccncc3)n2)cc(C(=O)Nc2cccc(C(F)(F)F)c2)c1	22	1	i	0	i	414	-2	98
O=C(NN=Cc1c(F)c(F)c(F)c(F)c1F)c1ccc(NS(=O)(=O)c2cccs2)cc1	13	1	nt	4	i	429	nt	nt
O=C(CSc1ccccc1F)NCC(c1ccco1)N1CCCCC1 (centres undefined)	27	nt	nt	3	i	nt	nt	nt
Cc1nc(SCc2ccc(OCCC(C)C)cc2)n[nH]1	-3	100*	i	-2	i	311	2	95
Cn1nccc1C(=O)Nc1ccc2c(c1)OCCO2	14	100*	i	-2	i	178	3	95
N#Cc1cccc(NC(=O)CNc2cccc(S(=O)(=O)N3CCCCC3)c2)c1	9	0	i	-2	i	491	1	102
CC1Sc2ccc(S(=O)(=O)CCC(=O)Nc3cc(F)ccc3F)cc2NC1=O (centres undefined)	9	0	i	-1	i	269	nt	nt	GRK2 confirm 2=-2;FAM quench SP=102
O=C(O)c1ccc(-n2cccc2/C=C2/NC(=O)N(c3ccccc3)C2=O)cc1	2	73*	i	-2	i	418	36	94
O=C1C2C3C=CC(CC3)C2C(=O)N1/N=C/c1ccc(O)c(O)c1 (centres undefined)	-3	2	i	6	i	0	nt	nt
SMILES	SKN-1 block	GRK2 inh	Rce1 inhib	Rin1 Abl inh	Myeloid diff 2	T cell HTS	GRK2 CP1	Aptamer quench SP	others
CN(C)S(=O)(=O)c1cccc(C(=O)NC2CCCc3ccccc32)c1 (centres undefined)	18	0	i	-1	i	219	nt	nt
O=C(COC(=O)c1ccc(OC(F)(F)F)cc1)Nc1ncccn1	0	41*	nt	1	i	186	3	94
O=C(N/N=C\c1cc([N+](=O)[O-])ccc1N1CCOCC1)c1ccccn1	15	89*	i	-4	i	234	10	101
O=C(O)c1cc(-c2ccc(/C=C3\NC(=O)N(c4ccc(Cl)cc4)C3=O)o2)ccc1Cl	8	50*	i	1	i	292	25	109
CCn1ccnc1CNC(=O)c1ccc(OC2CCN(C(=O)COC)CC2)cc1	-11	0	i	3	i	607	3	97
O=C(Nc1ccccc1)c1cccc(N2C(=O)C3C4C=CC(C4)C3C2=O)c1 (centres undefined)	-6	3	i	2	nt	203	nt	nt
CCOc1ccc(N(C(=O)Cn2nnc3ccccc32)C(C(=O)NC(C)(C)CC)c2cccn2C)cc1 (centres undefined)	3	0	i	2	i	245	nt	nt
CC(C(=O)Nc1ccon1)N1C(=O)c2ccccc2S1(=O)=O (centres undefined)	14	95*	i	-2	i	380	-1	96
CC(C)c1ccc(NC(=O)C2(C)Cc3c(-c4ccc5c(c4)OCO5)ccnc3O2)cc1 (centres undefined)	-2	nt	nt	-5	i	nt	nt	nt

Source: PubChem
